CHOP inh = blocks CHOP induction under ER stress; inhibition, % at 10 µM; actives 3.8% (n = 220,000); CHO-K1 CHOP-promoter luciferase, tunicamycin-induced, 15-18 h;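 active means compounds that reduced the stress-induced luciferase reporter signal by more than about 70% of percent inhibition, limit read from the data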;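 further: 0% = tunicamycin plus vehicle and 100% = wells without tunicamycin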
CHOP UPR activ = activators of apoptotic arm of unfolded protein response (CHOP); activation, % at 10 µM; AID 449763; CHO-CHOP luciferase reporter, UPR activation, luminescence; percent of tunicamycin response over DMSO baseline; actives 0.34% (n = 330,000);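 active means at 10 µM dose, activation of 40% or more, normalized to positive control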;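 further: 100% = tunicamycin at 10 µg/mL and 0% = DMSO alone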
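Dosing – one dose, 10 µM in 0.5% DMSO · System – CHO-CHOP cells, stable luciferase reporter of PERK-eIF2a-CHOP signalling · Input – 500 cells/well · Control set – tunicamycin 10 µg/mL final as positive, DMSO-only wells as negative · Timing – 6 h compound treatment, 37 °C · Measure – % activation vs tunicamycin · Technique – luminescence read with Steady-Glo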
XBP1 UPR activ = adaptive UPR (XBP1) activation; CHO-XBP1 luciferase reporter, IRE1-XBP1 UPR activation, luminescence; percent of tunicamycin response, DMSO as zero; actives 0.33% (n = 330,000); activation, % at 20 µM;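 active means versus positive control, 20 µM dose yields 30% or more activation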;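 further: 100% = tunicamycin at 10 µg/mL and 0% = DMSO only wells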
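Material: CHO-XBP1 cells stably carrying IRE1-XBP1-driven luciferase reporter / Amount: 1000 cells per well / Compound: 20 µM, 1% DMSO / Times: 6 h treatment, 37 °C / Detection: luciferase luminescence / Measure: % activation of reporter signal versus tunicamycin and DMSO controls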
Bfl-1 A1 inh = inhibitors of the anti-apoptotic protein A1, read as caspase activation; caspase activation, % (concentration not given with the values); AID 2462; actives 0.066% (n = 330,000); MEF A1-2A-BIM cells, Caspase-Glo 3/7 luminescence, 3 h; percent of clofoctol response, vehicle zero;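 active means over half of replicate activation scores above 10%, or exactly half above 10 with the replicate mean above 10; inconclusive means replicate mean below 10 yet half the replicates above 10; inactive means over half of replicates below 10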
* = called active by the depositor; ? = inconclusive; · = not tested or not shown. Only a selection was taken, and hits are over-represented in it overall.

SMILES	CHOP inh	CHOP UPR activ	XBP1 UPR activ	Bfl-1 A1 inh
Cc1ccccc1OCc1nc2ccccc2c(=O)n1/N=C/c1cn[nH]c1-c1ccccc1	85.3*	4.2	2.8	1.2
COc1cccc(/C=N/Nc2nc(Nc3ccc([N+](=O)[O-])cc3)nc(N3CCCC3)n2)c1O	89.3*	7.2	7.9	-1.1
CCOC(=O)c1cc2occc2n1CC(=O)Nc1ccc(OC)cc1OC	84.4*	-1.2	-3.4	-0.4
O=C(OCc1ccc(Cl)cc1)c1cnccn1	82.5*	-1.6	-1.5	-0.7
O=C1[C@H]2[C@@H](C(=O)N1c1cc(Cl)cc(Cl)c1)[C@]1(C(=O)Nc3ccccc31)N1CCC[C@@H]21	33.2	-0.5	-1.8	-0.3
O=C(NC1CCCCC1)C(c1cccnc1)N(C(=O)CCl)c1cccc(Cl)c1 (stereo not drawn)	109.3*	9.4	-6.0	-0.5
CC(NC(=O)CC(c1ccccc1)c1cc(Cl)ccc1O)c1ccccc1 (stereo not drawn)	30.6	·	·	-0.3
CCC(=O)N1CCN(c2ccc(Cl)cc2NC(=O)Cc2ccc(Cl)cc2)CC1	80.5*	-2.2	-1.3	0.8
NC(=O)CC(NC(=O)Cc1cccc2ccccc12)c1ccc(N2CCN(c3ccccc3)CC2)c([N+](=O)[O-])c1 (stereo not drawn)	86.9*	3.6	-3.1	0.9
Nc1ccc2c(c1)C(=O)N(CCCCCC(=O)O)C2	0.3	-1.5	-0.6	0.4
O=C1/C(=C/c2ccc(F)cc2)CCC1C1CCCC1 (stereo not drawn)	51.7	5.8	0.9	-6.8
Cc1ccc(OCC(=O)N(Cc2cccc(F)c2)C2CCS(=O)(=O)C2)cc1 (stereo not drawn)	·	2.3	-3.7	-1.0
O=C1CC(c2ccco2)CC(O)=C1C=Nc1cc(Cl)ccc1O (stereo not drawn)	-5.0	15.6	3.6	-0.8
Cc1cccc(C)c1N(CC(O)Cn1c2ccccc2c2ccccc21)S(C)(=O)=O (stereo not drawn)	43.1	3.5	3.1	-0.5
CCCC(=O)NC(=S)Nc1ccc(S(=O)(=O)Nc2ccc(OCC)cc2)cc1	40.5	0.4	-0.8	0.0
COC(=O)c1ccc(COc2ccc(/C=C(\C#N)c3nc4ccccc4[nH]3)cc2OC)o1	38.4	4.5	8.4	-0.7
Cc1cc(C(F)(F)F)c2c(=O)[nH]c(=O)n(Cc3ccccc3)c2n1	39.0	0.5	2.3	0.9
CCn1c2ccccc2n2c(=O)c(=O)n(CC(=O)Nc3ccc(C(C)C)cc3)nc12	87.0*	3.6	-0.3	0.0
CCCCN(Cc1ccccc1)S(=O)(=O)c1cc(Br)cc2c1N(C(C)=O)C(C)C2 (stereo not drawn)	84.4*	0.2	-2.1	0.7
COc1cccc(-n2cc(CNCc3cn(C)nc3-c3ccccc3F)cn2)c1	16.2	0.8	-2.2	-0.3
CCOC(=O)c1sc2nc(NC(=O)C(C)(C)C)sc2c1C	76.8*	12.1	7.8	-0.3
O=C(O)c1ccc(N/N=C/c2cc3c(cc2[N+](=O)[O-])OCO3)cc1	5.0	-0.4	-0.1	-7.2
O=C(NCC1CC1)[C@@H]1C[C@H]1[C@@H](NP(=O)(c1ccccc1)c1ccccc1)c1ccccc1	-9.9	-1.9	-0.8	-1.1
CCN1C(=O)C(CC(=O)Nc2ccc(F)cc2)N(CCCN2CCN(c3ccc(F)cc3)CC2)C1=S (stereo not drawn)	95.4*	-2.3	-2.3	0.2
O=C(NC1=C(NC2CCS(=O)(=O)C2)C(=O)c2ccccc2C1=O)c1ccccc1 (stereo not drawn)	102.3*	3.3	11.7	-5.0
SMILES	CHOP inh	CHOP UPR activ	XBP1 UPR activ	Bfl-1 A1 inh
CC(C(=O)NC1=NCCS1)N1C(=O)c2ccccc2C1=O (stereo not drawn)	5.9	-0.1	-3.8	-0.9
O=C(Cn1cnc2ccccc2c1=O)Nc1nnc(C2CC2)s1	5.5	0.8	-1.6	-0.4
CC(C)(C)/C(Cn1cncn1)=N\OC(=O)Nc1ccc(Cl)cc1	18.1	-1.0	0.6	0.7
O=C(CN(Cc1ccco1)C(=O)c1ccc(Cl)cc1)Nc1ccc(Cl)c(Cl)c1	92.8*	1.6	-0.1	1.5
CC(O)CNc1nc2c(c(=O)n(Cc3ccc(Cl)c(Cl)c3)c(=O)n2C)n1C (stereo not drawn)	77.8*	1.0	-1.8	-0.3
Cc1cc(Cl)c2c(c1)[C@]1(C(=O)N2)[C@@H]2C(=O)N(Cc3ccccc3)C(=O)[C@@H]2[C@@H]2CCCN21	70.9*	0.4	-2.4	0.7
CC(C)[C@H]1COCCS(=O)(=O)N1Cc1ccccc1-c1cccc2c1oc1ccccc12	·	3.1	-2.4	·
O=C(OCn1ncc(Br)c(Br)c1=O)c1ccc(F)cc1	·	-11.2	-5.8	1.0
C=CCSc1nc(=O)n2ccc(C)cc2n1	-4.5	1.5	0.8	0.5
CC1CN(CC(=O)c2c(N)n(Cc3ccccc3)c(=O)n(C)c2=O)CC(C)O1 (stereo not drawn)	21.5	-1.4	-2.4	-1.0
COC/C=C/C1=CC2=CC(=O)C(C)(OC(=O)c3ccco3)C(=O)C2=CO1 (stereo not drawn)	-22.8	4.8	0.6	0.1
Cc1ccc(C(C)C)c(OCCNC(=S)Nc2cccc3ccccc23)c1	76.0*	0.4	3.6	-0.7
Cc1ccc(NC(=O)Nc2ccc(F)cc2)nc1	77.2*	4.2	-0.8	1.3
CCc1ccc(N(CC)C(=O)c2ccc3c(Cl)c4c(nc3c2)CCC4)cc1	86.6*	0.8	-0.6	·
O=[N+]([O-])c1ccc(C(=S)N2CCN(c3ccc(F)cc3)CC2)cc1	7.4	-0.5	24.9	0.3
N#Cc1c(N)nc2c(c1-c1ccc(Br)s1)CCCC2	21.4	-0.8	-0.8	0.8
Cc1ccc(-c2cc(C(F)F)nc(NCc3cccs3)n2)cc1	90.7*	0.7	-2.5	-0.9
COc1ccc(C2=CC3=C(Br)C(=O)C(C)(O)C(=O)C3=CO2)cc1 (stereo not drawn)	95.1*	2.5	-2.0	-0.6
O=C(CSc1ccc(Cl)cc1)OCC(=O)N1CCN(c2ccccc2)CC1	·	6.4	2.0	·
CCN1CC(c2ccccc2)C(c2ccc(Cl)cc2)=N1 (stereo not drawn)	79.5*	0.1	-0.6	-0.3
CS(=O)(=O)N(CC(=O)N1CCN(c2ccccc2)CC1)c1cc(C(F)(F)F)ccc1Cl	18.4	-0.5	-3.2	-0.4
NS(=O)(=O)c1ccc(NC(=S)N2CCN(c3ccc(Cl)c(Cl)c3)CC2)cc1	87.2*	6.8	2.5	1.0
COc1cccc(/C=C2\N=C(SC)SC2=O)c1OC	64.4	-2.0	2.1	0.3
Cc1csc(N2CCCC2c2nc3cc(Cl)c(N4CCCCC4)cc3n2CCCO)n1 (stereo not drawn)	·	-1.4	-0.6	1.1
COC(=O)c1cc(C(=O)OCC(=O)N(C)C2CCS(=O)(=O)C2)cc([N+](=O)[O-])c1 (stereo not drawn)	-3.0	-2.3	-1.1	1.0
SMILES	CHOP inh	CHOP UPR activ	XBP1 UPR activ	Bfl-1 A1 inh
COc1cccc(OCC(=O)NNC(=O)c2ccc(-c3ccccc3)cc2)c1	80.2*	-0.3	1.3	0.3
O=C(COc1cccc(Br)c1)N/N=C/C(=O)c1ccccc1	79.7*	-0.4	-0.5	0.8
Cc1ccc(Sc2ccc(NC(=O)CCl)cc2)c(C)c1	83.7*	19.8	2.4	1.6
CC(C)c1nc(SCC(=O)Nc2cccc(C(F)(F)F)c2)c2c(=O)n(C)c(=O)n(C)c2n1	70.3*	1.0	-5.0	-0.3
O=C(C[C@@H]1C/C=C\C[C@H](NC(=O)OCC2c3ccccc3-c3ccccc32)C(=O)OC[C@@H]2CCCN2C1=O)NCCO	·	2.1	1.3	1.5
Cc1nnc(SCC(=O)Nc2nc3c(s2)CC(C)CC3)s1 (stereo not drawn)	84.3*	2.8	4.3	0.2
